Reference: ChEMBL document CHEMBL3227988, “Synthesis and antiviral activities of arabinofuranosyl-5-ethylpyrimidine nucleosides. Selective antiherpes activity of 1-(beta-D-arabinofuranosyl)-5-ethyluracil” (J Med Chem, 1979)
Values after ≈ are worked out from the molar mass of the structure shown. Active and inactive are the calls of the source. The calls are words filed in the database; no cut-off is given here.

Legend:
[1] = test system: Vesicular stomatitis virus; assay: Antiviral activity against Vesicular stomatitis virus infected in primary rabbit kidney cells assessed as inhibition of virus-induced cytopathogenicity treated immediately after virus adsorption measured 2 to 3 days after virus infection; assay type: functional
[2] = test system: Human alphaherpesvirus 1; assay: Antiviral activity against Herpes simplex virus-1 KOS infected in primary rabbit kidney cells assessed as inhibition of virus-induced cytopathogenicity treated immediately after virus adsorption measured 2 to 3 days after virus infection; assay type: functional; conditions: Human alphaherpesvirus 1, KOS
[3] = test system: Human alphaherpesvirus 1; assay: Antiviral activity against Herpes simplex virus-1 KOS infected in human skin fibroblast cells assessed as inhibition of virus-induced cytopathogenicity treated immediately after virus adsorption measured 2 to 3 days after virus infection; assay type: functional; conditions: Human alphaherpesvirus 1, KOS
[4] = test system: Human alphaherpesvirus 2; assay: Antiviral activity against Herpes simplex virus-2 LYONS infected in primary rabbit kidney cells assessed as inhibition of virus-induced cytopathogenicity treated immediately after virus adsorption measured 2 to 3 days after virus infection; assay type: functional; conditions: Human alphaherpesvirus 2, LYONS
[5] = test system: Human alphaherpesvirus 2; assay: Antiviral activity against Herpes simplex virus-2 196 infected in primary rabbit kidney cells assessed as inhibition of virus-induced cytopathogenicity treated immediately after virus adsorption measured 2 to 3 days after virus infection; assay type: functional; conditions: Human alphaherpesvirus 2, 196
[6] = Antimetabolic activity against primary rabbit kidney cells assessed as inhibition of [methyl-3H]dThd incorporation into DNA after 16 hrs; assay type: ADME, cell-based, Oryctolagus cuniculus
Summary of the method: (§1)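 Compound added to primary rabbit kidney cell cultures together with the radiolabeled DNA precursor. Input per 10^? cells: [methyl-3H]dThd 0.12 μCi/0.01 nmol, [2-14C]dUrd 14 μCi/250 nmol. Incorporation measured after 16 h incubation. Value is the concentration giving 50% inhibition of precursor incorporation.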

[7] = Antimetabolic activity against primary rabbit kidney cells assessed as inhibition of [2-14C]dUrd incorporation into DNA after 16 hrs; assay type: ADME, cell-based, Oryctolagus cuniculus; summary of the method: as §1
[8] = test system: Human alphaherpesvirus 1; assay: Antiviral activity against Herpes simplex virus-1 KOS infected in primary rabbit kidney cells assessed as log reduction in virus yield at 100 ug/ml treated immediately after virus adsorption measured 24 to 48 hrs after virus infection; assay type: functional
[9] = test system: Vaccinia virus; assay: Antiviral activity against Vaccinia virus infected in primary rabbit kidney cells assessed as growth inhibition at 100 ug/ml treated immediately after virus adsorption measured 24 to 48 hrs after virus infection; assay type: functional, organism-based; conditions: Orthopoxvirus vaccinia
[10] = Antiviral index, ratio of minimal toxic dose require to inhibit cellular DNA synthesis in primary rabbit kidney cells by 50% to minimal effective dose require to inhibit HSV1 KOS cytopathogenicity; assay type: toxicity, cell-based
Summary of the method: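 Ratio of two doses. Numerator: dose inhibiting cellular DNA synthesis by 50%, measured as dThd or dUrd incorporation over 16 h. Denominator: minimal dose inhibiting HSV-1 KOS cytopathogenicity. For the CPE assay, virus input was 100 CCID50 per culture and compound was added right after adsorption. CPE was scored once untreated infected controls reached full CPE, generally at 2-3 days.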

[11] = test system: Human alphaherpesvirus 1; assay: Antiviral activity against Herpes simplex virus-1 KOS infected in primary rabbit kidney cells assessed as inhibition of virus-induced cytopathogenicity at 200 ug/ml treated immediately after virus adsorption measured 2 to 3 days after virus infection; assay type: functional, organism-based
[12] = test system: Human alphaherpesvirus 1; assay: Antiviral activity against Herpes simplex virus-1 KOS infected in human skin fibroblast cells assessed as inhibition of virus-induced cytopathogenicity at 200 ug/ml treated immediately after virus adsorption measured 2 to 3 days after virus infection; assay type: functional, organism-based
[13] = test system: Human alphaherpesvirus 2; assay: Antiviral activity against Herpes simplex virus-2 LYONS infected in primary rabbit kidney cells assessed as inhibition of virus-induced cytopathogenicity at 200 ug/ml treated immediately after virus adsorption measured 2 to 3 days after virus infection; assay type: functional, organism-based
[14] = test system: Human alphaherpesvirus 2; assay: Antiviral activity against Herpes simplex virus-2 196 infected in primary rabbit kidney cells assessed as inhibition of virus-induced cytopathogenicity at 200 ug/ml treated immediately after virus adsorption measured 2 to 3 days after virus infection; assay type: functional, organism-based

O=c1ccn([C@@H]2O[C@H](CO)[C@@H](O)[C@@H]2O)c(=O)[nH]1 [ARAURIDINE]
MIC [1]: > 200 µg/mL | MIC [2]: 20 µg/mL (≈ 81.9 µM) | MIC [3]: 20 µg/mL (≈ 81.9 µM) | MIC [4]: 20 µg/mL (≈ 81.9 µM) | MIC [5]: 20 µg/mL (≈ 81.9 µM) | MIC [6]: 300 µg/mL (≈ 1230 µM) | MIC [7]: > 400 µg/mL

CCc1cn([C@@H]2O[C@H](CO)[C@@H](O)[C@@H]2O)c(=O)[nH]c1=O
MIC [1]: > 200 µg/mL | MIC [2]: 2 µg/mL (≈ 7.35 µM) | MIC [3]: 2 µg/mL (≈ 7.35 µM) | MIC [4]: 10 µg/mL (≈ 36.7 µM) | MIC [5]: 20 µg/mL (≈ 73.5 µM) | MIC [6]: > 200 µg/mL | MIC [7]: > 200 µg/mL | log10PFU/ml [8]: >3 | inhibition [9]: inactive | selectivity ratio [10]: > 100

CCc1cn([C@H]2O[C@H](CO)[C@@H](O)[C@@H]2O)c(=O)[nH]c1=O
inhibition [11]: inactive | inhibition [12]: inactive | inhibition [13]: inactive | inhibition [14]: inactive

Nc1ccn([C@@H]2O[C@H](CO)[C@@H](O)[C@@H]2O)c(=O)n1 [CYTARABINE]
MIC [1]: 4 µg/mL (≈ 16.4 µM) | MIC [2]: 0.03 µg/mL (≈ 0.123 µM) | MIC [3]: 0.02 µg/mL (≈ 0.0822 µM) | MIC [4]: 0.04 µg/mL (≈ 0.164 µM) | MIC [5]: 0.03 µg/mL (≈ 0.123 µM) | MIC [6]: 0.1 µg/mL (≈ 0.411 µM) | MIC [7]: 0.05 µg/mL (≈ 0.206 µM)

Cc1cn([C@@H]2O[C@H](CO)[C@@H](O)[C@@H]2O)c(=O)[nH]c1=O
MIC [1]: > 200 µg/mL | MIC [2]: 0.2 µg/mL (≈ 0.775 µM) | MIC [3]: 0.1 µg/mL (≈ 0.387 µM) | MIC [4]: 0.3 µg/mL (≈ 1.16 µM) | MIC [5]: 0.4 µg/mL (≈ 1.55 µM) | MIC [6]: 300 µg/mL (≈ 1160 µM) | MIC [7]: 300 µg/mL (≈ 1160 µM)

CCc1cn([C@@H]2O[C@H](CO)[C@@H](O)[C@@H]2O)c(=O)nc1N
MIC [1]: > 200 µg/mL | MIC [2]: 100 µg/mL (≈ 369 µM) | MIC [3]: 20 µg/mL (≈ 73.7 µM) | MIC [7]: > 200 µg/mL

CCc1cn([C@H]2O[C@H](CO)[C@@H](O)[C@@H]2O)c(=O)nc1N
inhibition [11]: inactive | inhibition [12]: inactive | inhibition [13]: inactive | inhibition [14]: inactive
